Data taken from ChEMBL document CHEMBL4138274, “Multiflorumisides A-G, Dimeric Stilbene Glucosides with Rare Coupling Patterns from the Roots of Polygonum multiflorum” (J Nat Prod, 2018).

Experiments:
RAW264.7 [1] = experiment: Antiinflammatory activity in mouse RAW264.7 cells assessed as inhibition of LPS-stimulated nitric oxide production at 20 uM after 48 hrs by Griess assay relative to control; format: functional; details: RAW264.7, 48 h
In short: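 RAW264.7 cells seeded at 4 × 10^4 per well, held 2 h at 37 °C in humidified 5% CO2, then exposed to LPS (200 ng/mL) plus serially diluted test compound for 48 h at 37 °C. Supernatant was mixed 1:1 with Griess reagent, incubated 15 min, and absorbance read at 540 nm as a nitrite measure.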

RAW264.7 [2] = experiment: Cytotoxicity against LPS-stimulated mouse RAW264.7 cells assessed as effect on cell viability at 20 uM after 48 hrs by MTT assay; format: cell-based; details: raw264.7, 48 h
In short: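 Viability by MTT on RAW264.7 cells seeded at 4 × 10^4 per well and held 2 h at 37 °C in humidified 5% CO2. Cells were then treated for 48 h at 37 °C with LPS (200 ng/mL) together with serially diluted test compound.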

Row | SMILES | inhibition at 20 µM (RAW264.7 [1]) [%] | Activity (RAW264.7 [2])
1 | OC[C@H]1O[C@@H](Oc2c(O)cc(O)cc2[C@H]2[C@H](c3ccc(O)cc3)[C@H](c3cc(O)cc(O)c3O[C@@H]3O[C@H](CO)[C@@H](O)[C@H](O)[C@H]3O)[C@H]2c2ccc(O)cc2)[C@H](O)[C@@H](O)[C@@H]1O | 22.4 | Non-Toxic
2 | OC[C@H]1O[C@@H](Oc2c(O)cc(O)cc2[C@@H]2[C@@H](c3ccc(O)cc3)[C@H](c3ccc(O)cc3)[C@H]2c2cc(O)cc(O)c2O[C@@H]2O[C@H](CO)[C@@H](O)[C@H](O)[C@H]2O)[C@H](O)[C@@H](O)[C@@H]1O | 22 | Non-Toxic
3 | OC[C@H]1O[C@@H](Oc2c(O)cc(O)cc2[C@H]2[C@H](c3ccc(O)cc3)[C@@H](c3cc(O)cc(O)c3O[C@@H]3O[C@H](CO)[C@@H](O)[C@H](O)[C@H]3O)[C@@H]2c2ccc(O)cc2)[C@H](O)[C@@H](O)[C@@H]1O | 16.7 | Non-Toxic
4 | OC[C@H]1O[C@@H](Oc2c(O)cc(O)cc2[C@H]2[C@@H](c3ccc(O)cc3)c3c(O)cc(O)c(O[C@@H]4O[C@H](CO)[C@@H](O)[C@H](O)[C@H]4O)c3C[C@@H]2c2ccc(O)cc2)[C@H](O)[C@@H](O)[C@@H]1O |  | Non-Toxic
5 | OC[C@H]1O[C@@H](Oc2c(O)cc(O)cc2[C@@H]2[C@@H](c3ccc(O)cc3)[C@@H](c3ccc(O)cc3)[C@@H]2c2cc(O)cc(O)c2O[C@@H]2O[C@H](CO)[C@@H](O)[C@H](O)[C@H]2O)[C@H](O)[C@@H](O)[C@@H]1O | 16.8 | Non-Toxic
6 | OC[C@H]1O[C@@H](Oc2c(O)cc(O)cc2[C@H]2[C@H](c3ccc(O)cc3)c3c(O)cc(O)c(O[C@@H]4O[C@H](CO)[C@@H](O)[C@H](O)[C@H]4O)c3C[C@H]2c2ccc(O)cc2)[C@H](O)[C@@H](O)[C@@H]1O |  | Non-Toxic
7 | C[C@@H]1C[C@H]2[C@@H]3CCC4=CC(=O)C=C[C@]4(C)[C@@]3(F)[C@@H](O)C[C@]2(C)[C@@]1(O)C(=O)CO [DEXAMETHASONE] | 60.9 | 
8 | OC[C@H]1O[C@@H](Oc2c(O)cc(O)cc2[C@@H]2[C@@H](c3ccc(O)cc3)c3c(O)cc(O)c(O[C@@H]4O[C@H](CO)[C@@H](O)[C@H](O)[C@H]4O)c3C[C@H]2c2ccc(O)cc2)[C@H](O)[C@@H](O)[C@@H]1O |  | Non-Toxic
